According to ChEMBL document CHEMBL4689842, “EUbOPEN Chemogenomics Library wave 1” (2021):

Tested on: HEK-293T
Test: Multiplex assay against HEK293T;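 on Population Tubulin-Different-Phenotype (%): share of the cells with healthy nuclei that show this phenotype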
Type: toxicity, cell-based
Settings: human
In short: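 Compound was added to live cells that had been stained at seeding with Hoechst33342, BioTracker Green Microtubule Cytoskeleton Dye, MitoTracker Red and Annexin V Alexa Fluor 680, and imaging followed on a CQ1 microscope at 37°C and 5% CO2. CellPathfinder machine-learning gating divided cells into Hoechst high-intensity objects or normal cells, normal cells into healthy, pyknosed or fragmented nuclei, and pyknosed cells into mitotic or apoptotic. Tubulin, mitochondrial-mass and membrane-permeability phenotypes are per cents of healthy-nucleus cells.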

[1] = 12 h, 1 µM, compound concentration 1 uM, replicate 1
[2] = 12 h, 1 µM, compound concentration 1 uM, replicate 2
[3] = 12 h, 10 µM, compound concentration 10 uM, replicate 1
[4] = 12 h, 10 µM, compound concentration 10 uM, replicate 2
[5] = 24 h, 1 µM, compound concentration 1 uM, replicate 1
[6] = 24 h, 1 µM, compound concentration 1 uM, replicate 2
[7] = 24 h, 10 µM, compound concentration 10 uM, replicate 1
[8] = 24 h, 10 µM, compound concentration 10 uM, replicate 2

C=CCn1c(=O)c2cnc(Nc3ccc(N4CCN(C)CC4)cc3)nc2n1-c1cccc(C(C)(C)O)n1 [ADAVOSERTIB]
Population Apoptotic (%) [1]: 16% | Population Fragmented Nuclei (%) [1]: 23% | Population Healthy Nuclei (%) [1]: 36% | Population Hoechst High Intensity Objects (%) [1]: 14% | Population Membrane Permeable-Phenotype (%) [1]: 4% | Population Mitochondria Different-Phenotype (%) [1]: 3% | Population Mitotic Cells (%) [1]: 83% | Population Normal (%) [1]: 85% | Population Pyknosed Nuclei (%) [1]: 39% | Population Tubulin-Different-Phenotype (%) [1]: 2% | Total Cell Count [1]: 606 | Population Apoptotic (%) [2]: 13% | Population Fragmented Nuclei (%) [2]: 7% | Population Healthy Nuclei (%) [2]: 62% | Population Hoechst High Intensity Objects (%) [2]: 3% | Population Membrane Permeable-Phenotype (%) [2]: 3% | Population Mitochondria Different-Phenotype (%) [2]: 16% | Population Mitotic Cells (%) [2]: 86% | Population Normal (%) [2]: 96% | Population Pyknosed Nuclei (%) [2]: 30% | Population Tubulin-Different-Phenotype (%) [2]: 15% | Total Cell Count [2]: 1183 | Population Apoptotic (%) [3]: 12% | Population Fragmented Nuclei (%) [3]: 20% | Population Healthy Nuclei (%) [3]: 22% | Population Hoechst High Intensity Objects (%) [3]: 17% | Population Membrane Permeable-Phenotype (%) [3]: 16% | Population Mitochondria Different-Phenotype (%) [3]: 16% | Population Mitotic Cells (%) [3]: 87% | Population Normal (%) [3]: 82% | Population Pyknosed Nuclei (%) [3]: 56% | Population Tubulin-Different-Phenotype (%) [3]: 47% | Total Cell Count [3]: 637 | Population Apoptotic (%) [4]: 9% | Population Fragmented Nuclei (%) [4]: 15% | Population Healthy Nuclei (%) [4]: 27% | Population Hoechst High Intensity Objects (%) [4]: 2% | Population Membrane Permeable-Phenotype (%) [4]: 4% | Population Mitochondria Different-Phenotype (%) [4]: 32% | Population Mitotic Cells (%) [4]: 90% | Population Normal (%) [4]: 97% | Population Tubulin-Different-Phenotype (%) [4]: 70% | Total Cell Count [4]: 1182 | Population Apoptotic (%) [5]: 17% | Population Fragmented Nuclei (%) [5]: 22% | Population Healthy Nuclei (%) [5]: 46% | Population Hoechst High Intensity Objects (%) [5]: 9% | Population Membrane Permeable-Phenotype (%) [5]: 6% | Population Mitochondria Different-Phenotype (%) [5]: 5% | Population Mitotic Cells (%) [5]: 82% | Population Normal (%) [5]: 90% | Population Pyknosed Nuclei (%) [5]: 30% | Population Tubulin-Different-Phenotype (%) [5]: 6% | Total Cell Count [5]: 590 | Population Apoptotic (%) [6]: 16% | Population Fragmented Nuclei (%) [6]: 7% | Population Healthy Nuclei (%) [6]: 58% | Population Hoechst High Intensity Objects (%) [6]: 4% | Population Membrane Permeable-Phenotype (%) [6]: 5% | Population Mitochondria Different-Phenotype (%) [6]: 14% | Population Mitotic Cells (%) [6]: 83% | Population Normal (%) [6]: 95% | Population Pyknosed Nuclei (%) [6]: 33% | Population Tubulin-Different-Phenotype (%) [6]: 32% | Total Cell Count [6]: 1164 | Population Apoptotic (%) [7]: 21% | Population Fragmented Nuclei (%) [7]: 27% | Population Healthy Nuclei (%) [7]: 26% | Population Hoechst High Intensity Objects (%) [7]: 18% | Population Membrane Permeable-Phenotype (%) [7]: 12% | Population Mitochondria Different-Phenotype (%) [7]: 32% | Population Mitotic Cells (%) [7]: 78% | Population Normal (%) [7]: 81% | Population Pyknosed Nuclei (%) [7]: 46% | Population Tubulin-Different-Phenotype (%) [7]: 56% | Total Cell Count [7]: 609 | Population Apoptotic (%) [8]: 20% | Population Fragmented Nuclei (%) [8]: 15% | Population Healthy Nuclei (%) [8]: 39% | Population Hoechst High Intensity Objects (%) [8]: 3% | Population Membrane Permeable-Phenotype (%) [8]: 3% | Population Mitochondria Different-Phenotype (%) [8]: 53% | Population Mitotic Cells (%) [8]: 79% | Population Normal (%) [8]: 96% | Population Pyknosed Nuclei (%) [8]: 44% | Population Tubulin-Different-Phenotype (%) [8]: 80% | Total Cell Count [8]: 1042
